From ChEMBL document CHEMBL1671684, “In vitro resistance profile of the hepatitis C virus NS3/4A protease inhibitor TMC435” (Antimicrob Agents Chemother, 2010)

How the values were obtained:
Hepatitis C virus [1] = experiment: Antiviral activity against Hepatitis C virus subtype 1b expressing NS3 R155M mutant infected in HuH7 cells after 48 hrs by luciferase reporter assay; format: functional, organism-based, Hepacivirus hominis; conditions: genotype 1b, Huh-7, 48 h
In short: (§1)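 Genotype 1b con1 subgenomic bicistronic replicon (clone ET) with luciferase reporter and adaptive mutations E1202G, T1280I, K1846T, carrying site-directed NS3 single or double mutations. 10 μg wild-type or mutant replicon RNA electroporated into Huh7-lunet cells, seeded 4,000 cells/well over a nine-point inhibitor dilution series, 48 h at 37°C, 5% CO2, then luminescence read. EC50 taken as median of individual experiments; fold change relative to parental replicon EC50.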

Hepatitis C virus [2] = experiment: Ratio of EC50 for Hepatitis C virus subtype 1b expressing NS3 D168E mutant to EC50 for Hepatitis C virus subtype 1b expressing WT NS3 infected in HuH7 cells after 48 hrs by luciferase reporter assay; format: functional, Hepacivirus hominis, genotype 1b, Huh-7
In short: (§2)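 Transient replicon assay: site-directed single or multiple NS3 mutations engineered into genotype 1b (con1, clone ET) subgenomic bicistronic replicon with luciferase reporter and adaptive mutations E1202G, T1280I, K1846T. Huh7-lunet cells electroporated with 10 μg wild-type or mutant replicon RNA, seeded 4,000 cells/well with nine-point inhibitor dilution; 48 h, 37°C, 5% CO2; luminescence read-out. EC50 as median of individual experiments; fold change versus parental replicon EC50.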

Hepatitis C virus [3] = experiment: Ratio of EC50 for Hepatitis C virus subtype 1b expressing NS3 T54S mutant to EC50 for Hepatitis C virus subtype 1b expressing WT NS3 infected in HuH7 cells after 48 hrs by luciferase reporter assay; format: functional, Hepacivirus hominis, genotype 1b, Huh-7; in short: as §2
Hepatitis C virus [4] = experiment: Antiviral activity against Hepatitis C virus subtype 1b expressing NS3 D168Y mutant infected in HuH7 cells after 48 hrs by luciferase reporter assay; format: functional, organism-based, Hepacivirus hominis; conditions: genotype 1b, Huh-7, 48 h; in short: as §1
Hepatitis C virus [5] = experiment: Ratio of EC50 for Hepatitis C virus subtype 1b expressing NS3 F43S and D168E mutant to EC50 for Hepatitis C virus subtype 1b expressing WT NS3 infected in HuH7 cells after 48 hrs by luciferase reporter assay; format: functional, Hepacivirus hominis, genotype 1b, Huh-7; in short: as §2
Hepatitis C virus [6] = experiment: Ratio of EC50 for Hepatitis C virus subtype 1b expressing NS3 F43V mutant to EC50 for Hepatitis C virus subtype 1b expressing WT NS3 infected in HuH7 cells after 48 hrs by luciferase reporter assay; format: functional, Hepacivirus hominis, genotype 1b, Huh-7; in short: as §2
Hepatitis C virus [7] = experiment: Ratio of EC50 for Hepatitis C virus subtype 1b expressing NS3 D168V mutant to EC50 for Hepatitis C virus subtype 1b expressing WT NS3 infected in HuH7 cells after 48 hrs by luciferase reporter assay; format: functional, Hepacivirus hominis, genotype 1b, Huh-7; in short: as §2
Hepatitis C virus [8] = experiment: Antiviral activity against Hepatitis C virus subtype 1b expressing NS3 R155T mutant infected in HuH7 cells after 48 hrs by luciferase reporter assay; format: functional, organism-based, Hepacivirus hominis; conditions: genotype 1b, Huh-7, 48 h; in short: as §1
Hepatitis C virus [9] = experiment: Ratio of EC50 for Hepatitis C virus subtype 1b expressing NS3 Q80K mutant to EC50 for Hepatitis C virus subtype 1b expressing WT NS3 infected in HuH7 cells after 48 hrs by luciferase reporter assay; format: functional, Hepacivirus hominis, genotype 1b, Huh-7; in short: as §2
Hepatitis C virus [10] = experiment: Ratio of EC50 for Hepatitis C virus subtype 1b expressing NS3 V36L mutant to EC50 for Hepatitis C virus subtype 1b expressing WT NS3 infected in HuH7 cells after 48 hrs by luciferase reporter assay; format: functional, Hepacivirus hominis, genotype 1b, Huh-7; in short: as §2
Hepatitis C virus [11] = experiment: Ratio of EC50 for Hepatitis C virus subtype 1b expressing NS3 A156T mutant to EC50 for Hepatitis C virus subtype 1b expressing WT NS3 infected in HuH7 cells after 48 hrs by luciferase reporter assay; format: functional, Hepacivirus hominis, genotype 1b, Huh-7; in short: as §1
Hepatitis C virus [12] = experiment: Ratio of EC50 for Hepatitis C virus subtype 1b expressing NS3 Q80G mutant to EC50 for Hepatitis C virus subtype 1b expressing WT NS3 infected in HuH7 cells after 48 hrs by luciferase reporter assay; format: functional, Hepacivirus hominis, genotype 1b, Huh-7; in short: as §2
Hepatitis C virus [13] = experiment: Antiviral activity against Hepatitis C virus subtype 1b expressing NS3 D168A mutant infected in HuH7 cells after 48 hrs by luciferase reporter assay; format: functional, organism-based, Hepacivirus hominis; conditions: genotype 1b, Huh-7, 48 h; in short: as §1
Hepatitis C virus [14] = experiment: Antiviral activity against Hepatitis C virus subtype 1b expressing NS3 V36M mutant infected in HuH7 cells after 48 hrs by luciferase reporter assay; format: functional, organism-based, Hepacivirus hominis; conditions: genotype 1b, Huh-7, 48 h; in short: as §1
Hepatitis C virus [15] = experiment: Antiviral activity against Hepatitis C virus subtype 1b expressing NS3 Q80H and D168E mutant infected in HuH7 cells after 48 hrs by luciferase reporter assay; format: functional, organism-based, Hepacivirus hominis; conditions: genotype 1b, Huh-7, 48 h; in short: as §1
Hepatitis C virus [16] = experiment: Antiviral activity against Hepatitis C virus subtype 1b expressing NS3 F43I mutant infected in HuH7 cells after 48 hrs by luciferase reporter assay; format: functional, organism-based, Hepacivirus hominis; conditions: genotype 1b, Huh-7, 48 h; in short: as §1
Hepatitis C virus [17] = experiment: Antiviral activity against Hepatitis C virus subtype 1b expressing NS3 Q80K and R155K mutant infected in HuH7 cells after 48 hrs by luciferase reporter assay; format: functional, organism-based, Hepacivirus hominis; conditions: genotype 1b, Huh-7, 48 h; in short: as §1
Hepatitis C virus [18] = experiment: Ratio of EC50 for Hepatitis C virus subtype 1b expressing NS3 D168T mutant to EC50 for Hepatitis C virus subtype 1b expressing WT NS3 infected in HuH7 cells after 48 hrs by luciferase reporter assay; format: functional, Hepacivirus hominis, genotype 1b, Huh-7; in short: as §2
Hepatitis C virus [19] = experiment: Antiviral activity against Hepatitis C virus subtype 1b expressing NS3 Q80K mutant infected in HuH7 cells after 48 hrs by luciferase reporter assay; format: functional, organism-based, Hepacivirus hominis; conditions: genotype 1b, Huh-7, 48 h; in short: as §1
Hepatitis C virus [20] = experiment: Antiviral activity against Hepatitis C virus subtype 1b expressing NS3 V170T mutant infected in HuH7 cells after 48 hrs by luciferase reporter assay; format: functional, organism-based, Hepacivirus hominis; conditions: genotype 1b, Huh-7, 48 h; in short: as §1
Hepatitis C virus [21] = experiment: Ratio of EC50 for Hepatitis C virus subtype 1b expressing NS3 R155K mutant to EC50 for Hepatitis C virus subtype 1b expressing WT NS3 infected in HuH7 cells after 48 hrs by luciferase reporter assay; format: functional, Hepacivirus hominis, genotype 1b, Huh-7; in short: as §2
Hepatitis C virus [22] = experiment: Antiviral activity against Hepatitis C virus subtype 1b expressing NS3 A156G mutant infected in HuH7 cells after 48 hrs by luciferase reporter assay; format: functional, organism-based, Hepacivirus hominis; conditions: genotype 1b, Huh-7, 48 h; in short: as §1
Hepatitis C virus [23] = experiment: Antiviral activity against Hepatitis C virus subtype 1b expressing NS3 Q80H mutant infected in HuH7 cells after 48 hrs by luciferase reporter assay; format: functional, organism-based, Hepacivirus hominis; conditions: genotype 1b, Huh-7, 48 h; in short: as §1
Hepatitis C virus [24] = experiment: Ratio of EC50 for Hepatitis C virus subtype 1b expressing NS3 Q80K and R155K mutant to EC50 for Hepatitis C virus subtype 1b expressing WT NS3 infected in HuH7 cells after 48 hrs by luciferase reporter assay; format: functional, Hepacivirus hominis, genotype 1b, Huh-7; in short: as §2
Hepatitis C virus [25] = experiment: Ratio of EC50 for Hepatitis C virus subtype 1b expressing NS3 D168H mutant to EC50 for Hepatitis C virus subtype 1b expressing WT NS3 infected in HuH7 cells after 48 hrs by luciferase reporter assay; format: functional, Hepacivirus hominis, genotype 1b, Huh-7; in short: as §2
Hepatitis C virus [26] = experiment: Antiviral activity against Hepatitis C virus subtype 1b expressing NS3 R155K mutant infected in HuH7 cells after 48 hrs by luciferase reporter assay; format: functional, organism-based, Hepacivirus hominis; conditions: genotype 1b, Huh-7, 48 h; in short: as §1
Hepatitis C virus [27] = experiment: Antiviral activity against Hepatitis C virus subtype 1b expressing NS3 T54A mutant infected in HuH7 cells after 48 hrs by luciferase reporter assay; format: functional, organism-based, Hepacivirus hominis; conditions: genotype 1b, Huh-7, 48 h; in short: as §1
Hepatitis C virus [28] = experiment: Antiviral activity against Hepatitis C virus subtype 1b expressing NS3 D168V mutant infected in HuH7 cells after 48 hrs by luciferase reporter assay; format: functional, organism-based, Hepacivirus hominis; conditions: genotype 1b, Huh-7, 48 h; in short: as §1
Hepatitis C virus [29] = experiment: Antiviral activity against Hepatitis C virus subtype 1b expressing NS3 F43S and Q80R mutant infected in HuH7 cells after 48 hrs by luciferase reporter assay; format: functional, organism-based, Hepacivirus hominis; conditions: genotype 1b, Huh-7, 48 h; in short: as §1
Hepatitis C virus [30] = experiment: Antiviral activity against Hepatitis C virus subtype 1b expressing NS3 F43S mutant infected in HuH7 cells after 48 hrs by luciferase reporter assay; format: functional, organism-based, Hepacivirus hominis; conditions: genotype 1b, Huh-7, 48 h; in short: as §1
Hepatitis C virus [31] = experiment: Antiviral activity against Hepatitis C virus subtype 1b expressing NS3 F43S and D168E mutant infected in HuH7 cells after 48 hrs by luciferase reporter assay; format: functional, organism-based, Hepacivirus hominis; conditions: genotype 1b, Huh-7, 48 h; in short: as §1
Hepatitis C virus [32] = experiment: Antiviral activity against Hepatitis C virus subtype 1b expressing NS3 V36A mutant infected in HuH7 cells after 48 hrs by luciferase reporter assay; format: functional, organism-based, Hepacivirus hominis; conditions: genotype 1b, Huh-7, 48 h; in short: as §1

| SMILES | EC50 (Hepatitis C virus [1]) [nM] | Ratio EC50 (Hepatitis C virus [2]) | Ratio EC50 (Hepatitis C virus [3]) | EC50 (Hepatitis C virus [4]) [nM] | Ratio EC50 (Hepatitis C virus [5]) | Ratio EC50 (Hepatitis C virus [6]) | Ratio EC50 (Hepatitis C virus [7]) | EC50 (Hepatitis C virus [8]) [nM] | Ratio EC50 (Hepatitis C virus [9]) | Ratio EC50 (Hepatitis C virus [10]) | Ratio EC50 (Hepatitis C virus [11]) | Ratio EC50 (Hepatitis C virus [12]) | EC50 (Hepatitis C virus [13]) [nM] | EC50 (Hepatitis C virus [14]) [nM] | EC50 (Hepatitis C virus [15]) [nM] | EC50 (Hepatitis C virus [16]) [nM] | EC50 (Hepatitis C virus [17]) [nM] | Ratio EC50 (Hepatitis C virus [18]) | EC50 (Hepatitis C virus [19]) [nM] | EC50 (Hepatitis C virus [20]) [nM] | also measured |
| --- | --- | --- | --- | --- | --- | --- | --- | --- | --- | --- | --- | --- | --- | --- | --- | --- | --- | --- | --- | --- | --- |
| COc1ccc2c(O[C@@H]3C[C@H]4C(=O)N[C@]5(C(=O)NS(=O)(=O)C6CC6)C[C@H]5/C=C\CCCCN(C)C(=O)[C@@H]4C3)cc(-c3nc(C(C)C)cs3)nc2c1C [SIMEPREVIR] | 3.5 | 40 | 1.2 | 6240 | 694 | 99 | 2591 | 314 | 7.7 | 1.7 | 44 | 1.8 | 6360 | 20 | 1360 | 562 | 4650 | 308 | 62 | 52 | Ratio EC50 (Hepatitis C virus [21]): 30; EC50 (Hepatitis C virus [22]): 206 nM; EC50 (Hepatitis C virus [23]): 41 nM; Ratio EC50 (Hepatitis C virus [24]): 364; Ratio EC50 (Hepatitis C virus [25]): 368; EC50 (Hepatitis C virus [26]): 260 nM; EC50 (Hepatitis C virus [27]): 5.9 nM; EC50 (Hepatitis C virus [28]): 17900 nM; EC50 (Hepatitis C virus [29]): 1820 nM; EC50 (Hepatitis C virus [30]): 83 nM; EC50 (Hepatitis C virus [31]): 3610 nM; EC50 (Hepatitis C virus [32]): 34 nM |
| CC(C)(C)NC(=O)N[C@H](C(=O)N1C[C@H]2[C@@H]([C@H]1C(=O)NC(CC1CCC1)C(=O)C(N)=O)C2(C)C)C(C)(C)C (some centres undefined) [BOCEPREVIR] | 792 | 0.8 | 8.5 | 193 | 3.2 | 2.4 | 0.5 | 5460 | 0.8 | 1.6 | 65 | 1.2 | 100 | 217 | 20 | 242 | 1080 | 1.1 | 94 | 210 | Ratio EC50 (Hepatitis C virus [21]): 4.7; EC50 (Hepatitis C virus [22]): 65 nM; EC50 (Hepatitis C virus [23]): 78 nM; Ratio EC50 (Hepatitis C virus [24]): 5.1; Ratio EC50 (Hepatitis C virus [25]): 0.7; EC50 (Hepatitis C virus [26]): 743 nM; EC50 (Hepatitis C virus [27]): 268 nM; EC50 (Hepatitis C virus [28]): 83 nM; EC50 (Hepatitis C virus [29]): 1550 nM; EC50 (Hepatitis C virus [30]): 333 nM; EC50 (Hepatitis C virus [31]): 417 nM; EC50 (Hepatitis C virus [32]): 1450 nM |
